What was measured:
[1] = DNS assay on normal human fibroblast; assay type: cell-based; conditions: HS27 normal fibroblasts
Method in brief: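 HS27 fibroblasts were tested by DNS imaging after exposure to test compound. Hoechst 33342, which stains all nuclei, and PI, which enters only membrane-compromised cells, were added before imaging.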

GLUT1 = biological target: T1, GLUT1 (Homo sapiens, UniProt P11166); experiment: GLUT transport inhibition assay in hxt0 yeast cells; assay type: cell-based
T1 sequence (P11166 1-492): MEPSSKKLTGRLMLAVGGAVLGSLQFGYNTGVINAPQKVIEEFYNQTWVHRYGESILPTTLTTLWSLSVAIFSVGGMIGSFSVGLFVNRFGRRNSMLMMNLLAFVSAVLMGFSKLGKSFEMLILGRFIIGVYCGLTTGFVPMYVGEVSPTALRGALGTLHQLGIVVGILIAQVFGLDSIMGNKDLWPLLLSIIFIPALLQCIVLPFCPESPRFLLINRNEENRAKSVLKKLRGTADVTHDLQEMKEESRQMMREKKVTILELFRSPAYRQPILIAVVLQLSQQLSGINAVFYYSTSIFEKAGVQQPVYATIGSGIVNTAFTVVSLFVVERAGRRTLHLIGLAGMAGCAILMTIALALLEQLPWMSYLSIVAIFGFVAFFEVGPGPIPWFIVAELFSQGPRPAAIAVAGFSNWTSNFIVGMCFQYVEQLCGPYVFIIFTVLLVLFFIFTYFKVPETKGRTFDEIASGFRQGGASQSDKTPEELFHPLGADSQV
Method in brief: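 hxt0 yeast (VW4000fgy1) expressing human GLUT1 was grown at 30 °C in SC-uracil, first on 2% maltose, then on 2% glucose. Cells were PBS-washed (pH 7.4) to OD600 ~10. Test compound was varied from 0.1 to 100 μM. Uptake of 5 mM 14C-glucose ran 10 min and was stopped with ice-cold quench buffer (pH 5.5). Cells were filtered and counted by scintillation.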

GLUT4 = biological target: T2, GLUT4 (Homo sapiens, UniProt P14672); experiment: GLUT transport inhibition assay in hxt0 yeast cells; assay type: cell-based; conditions: 50 μM compound, 5 mM C14-glucose
T2 sequence (P14672 1-509): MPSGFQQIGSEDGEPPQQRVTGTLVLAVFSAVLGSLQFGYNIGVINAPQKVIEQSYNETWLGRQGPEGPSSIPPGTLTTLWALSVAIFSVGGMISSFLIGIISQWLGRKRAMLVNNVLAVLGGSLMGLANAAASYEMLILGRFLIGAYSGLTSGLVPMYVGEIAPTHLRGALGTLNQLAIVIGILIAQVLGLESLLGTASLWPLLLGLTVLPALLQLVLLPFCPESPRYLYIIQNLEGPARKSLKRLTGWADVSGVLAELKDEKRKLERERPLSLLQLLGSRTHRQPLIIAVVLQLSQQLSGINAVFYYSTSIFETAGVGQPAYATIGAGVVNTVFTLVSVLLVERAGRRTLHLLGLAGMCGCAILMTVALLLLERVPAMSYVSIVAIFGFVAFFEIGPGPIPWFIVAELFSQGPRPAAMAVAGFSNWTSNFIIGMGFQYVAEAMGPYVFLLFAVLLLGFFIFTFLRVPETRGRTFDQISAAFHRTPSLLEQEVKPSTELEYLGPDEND
Method in brief: (§1)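 Human GLUT4 was expressed in VW4000fgy1erg4 yeast (1% maltose, then 0.2% glucose, SC-uracil). GLUT5 was expressed in VW4000 (YEP with 2% maltose and G418, then 2% fructose). PBS-washed cells were exposed to 50 μM test compound. Uptake of 14C-glucose (5 mM, GLUT4) or 14C-fructose (10 mM, GLUT5) ran 10 min, followed by quench, filtration and scintillation counting. Activity was relative to 1% DMSO and to saturating phloretin (GLUT4) or MSNBA (GLUT5). Triplicates.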

GLUT5 = experiment: as above; assay type: cell-based, human; conditions: 50 μM compound, 10 mM C14-fructose
Method in brief: as §1

## O=C(CN1C(=O)SC(=Cc2ccccn2)C1=O)Nc1nc2ccccc2s1 [Compound P19, N-(benzo[d]thiazol-2-yl)-2-(2,4-dioxo-5-(pyridin-2-ylmethylene)thiazolidin-3-yl)acetamide]
[1]
  CC50: 105 µM
GLUT1
  IC50: 28.2 µM
GLUT4
  relative transport activity of GLUT4: ineffective
GLUT5
  relative transport activity of GLUT5: ineffective
